According to ChEMBL document CHEMBL6103596, “Design, Synthesis, and Biological Evaluation of BODIPY-Caged Resiquimod as a Dual-Acting Phototherapeutic” (J Med Chem, 2025):
Calls of active or inactive are those of the source. No cut-off for these calls is given here.

Tests used:
[1] = Photophysical property of the compound assessed as fluorescence quantum yield; format: physicochemical
[2] = Photorelease activity of the compound in CH3CN assessed as retention time under 532nm laser light by HPLC analysis; format: physicochemical
[3] = Photosensitizing ability of the compound assessed as singlet oxygen quantum yield under 600nm monochromatic light irradiation by DPBF based assay relative to control; format: functional
In short: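 Singlet oxygen generation followed by the decrease in DPBF absorbance under irradiation. DPBF (20–25 μm) used at 5–10-fold excess over compound (2.5–5 μm).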

AD293 [4] = test: Cytotoxicity against human AD293 cells assessed as cell viability at 0.1 to 10 uM incubated for 24 hrs by MTT assay; format: toxicity, cell-based; conditions: ad293, 24 h, dose 0.1-10 µM
In short: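 AD293 cells seeded at 4 × 10^4 cells/well in DMEM with 10% FBS. Next day, compound (100 nM, 1 μM, 10 μM) or vehicle added in serum-free DMEM for 24 h, no irradiation. MTT (5 mg/mL reagent) added for 3 h at 37 °C, formazan dissolved in DMSO, absorbance read at 590 nm. Triplicate wells, four independent experiments.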

[5] = Thermal stability of compound in DMSO-d6 at 37.5 degree C measured before 24 hrs by 1H NMR spectroscopy analysis; format: physicochemical
In short: (§1)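 Compound in DMSO-d6 followed by 1H NMR. Degradation taken from the intensity of three signals (one resiquimod, one BODIPY, and the linkage NH), each relative to the DMSO-d6 internal standard, and the three averaged.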

[6] = Thermal stability of compound in DMSO-d6 at 37.5 degree C measured after 2 days by 1H NMR spectroscopy analysis relative to control; format: physicochemical; conditions: 48 h; time 2 day; in short: as §1
[7] = Photorelease activity of the compound in aqueous solution at 30 uM measured upto 200 mins under dark condition by 1H NMR spectroscopy analysis; format: ADME; conditions: buffer, 3.333 h
[8] = Thermal stability of compound in DMSO-d6 at 37.5 degree C measured after 3 days by 1H NMR spectroscopy analysis relative to control; format: physicochemical; conditions: 72 h; time 3 day; in short: as §1
[9] = Photorelease activity of the compound in DMSO-d6 measured after 10 hrs under 660nm 400mW LED light by 1H NMR spectroscopy analysis relative to control; format: ADME
[10] = Photorelease activity of the compound in aqueous solution at 30 uM measured upto 200 mins under 660nm 400mW LED light by UV-vis spectroscopy analysis; conditions: buffer, 3.333 h
[11] = Thermal stability of compound in DMSO-d6 at 37.5 degree C measured after 1 day by 1H NMR spectroscopy analysis relative to control; format: physicochemical; conditions: 24 h; in short: as §1
[12] = Induction of hydroxyl radical assessed as DMPO-OH radical adduct formation under dark condition measured after 10 mins by ESR spectra analysis; format: functional
In short: (§2)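 ESR spectra recorded with DMPO as spin trap to detect superoxide and/or hydroxyl radical adducts, before and after 10 min irradiation of compound.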

[13] = Induction of superoxide anion radical assessed as DMPO-O2 radical adduct formation under light irradiation measured after 10 mins by ESR spectra analysis; format: functional; in short: as §2
RAW264.7 [14] = test: Effect on iNOS mRNA expression in mouse RAW264.7 cells at 100 nM preincubated with NAC followed by compound addition and measured after 30 mins under 650nm LED light irradiation by real-time PCR analysis; format: functional, cell-based
In short: (§3)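 RAW264.7 cells seeded at 0.3 million per 35 mm dish. Next day, pretreated with 10 mM N-acetyl-cysteine for 30 min, then given 100 nM compound and 650 nm LED light for 30 min. Total RNA taken 24 h later and reverse transcribed with random primers. SYBR real-time PCR run for 40 cycles (95/60/72 °C). Quantities calculated by the Ct method. Results given as fold change, means ± SD.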

AD293 [15] = test: Effect on morphological changes in human AD293 cells stable expressing TLR7 at 10 uM pretreated with N-Acetylcysteine for 30 mins followed by compound addition and measured after 30 mins under LED light irradiation at 650 nm by microscopic analysis; format: functional, cell-based
In short: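 TLR7-stable AD293 cells seeded at 20,000/well. After 24 h, medium switched to Opti-MEM. 1 h later, 10 mM N-acetyl-cysteine added. 30 min after that, cells given 10 μM compound and exposed to 650 nm LED for 30 min, or shielded from light as control. Cells observed by microscope 24 h after drug treatment.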

AD293 [16] = test: Effect on morphological changes in human AD293 cells at 10 uM; format: functional, cell-based
In short: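 AD293 cells treated with 10 μM compound, followed by LED irradiation or kept unirradiated, then morphology examined by microscopy.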

[17] = Drug uptake in human A549 cells assessed as increase in intracellular fluorescence at 1 uM measured after 40 mins by confocal microscopic analysis; format: ADME, cell-based; conditions: a549, 40 min
In short: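 A549 cells treated with 1 μM compound. Intracellular fluorescence imaged by confocal microscopy (640 nm laser excitation, 650–750 nm band-pass) at 0 and 40 min after treatment.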

[18] = Induction of hydroxyl radical assessed as DMPO-OH radical adduct formation under light irradiation measured after 10 mins by ESR spectra analysis; format: functional; in short: as §2
[19] = Drug uptake in human AD293 cells assessed as increase in red fluorescence at 10 uM measured after 40 mins by fluorescence imaging based analysis; format: ADME, cell-based; conditions: ad293, 40 min
[20] = Induction of superoxide anion radical assessed as DMPO-O2 radical adduct formation under dark condition measured after 10 mins by ESR spectra analysis; format: functional; in short: as §2
RAW264.7 [21] = test: Effect on TNF-alpha mRNA expression in mouse RAW264.7 cells at 100 nM preincubated with NAC followed by compound addition and measured after 30 mins under 650nm LED light irradiation by real-time PCR analysis; format: functional, cell-based; in short: as §3
[22] = Photorelease activity of the compound in aqueous medium assessed as reduction in lamda maximum at 30 uM measured after 1 hr under 525 nm LED light radiation by UV-vis spectroscopy analysis; format: ADME; conditions: buffer
[23] = Phototoxicity in human HaCaT cells assessed as cell viability at 10 uM under 530 ot 650nm 30 mW LED light irradiation and measured after 72 hrs by CCK-8 method relative to control; format: functional; conditions: light or radiation study, read-out: Activity
In short: (§4)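 A549, HaCaT and HeLa cells seeded at 2 × 10^3 cells/well in phenol red-free DMEM with 10% FBS. After 24 h, medium replaced with 1% DMSO containing 10 μM compound. After 90 min, one plate kept dark and one exposed to 530 or 650 nm LED (30 mW) for 15 min. Plates incubated 72 h, then CCK-8 read at 450 nm. Viability taken relative to dark control. Triplicates (HaCaT six).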

[24] = target: T1, Toll-like receptor 7 (Homo sapiens) (UniProt Q9NYK1); test: Activation of TLR7 in human AD293 cells assessed as IkappaB-alpha degradation at 10 uM preincubated with NAC followed by compound addition and measured after 30 mins under 650nm red light irradiation by Western blot analysis; format: cell-based; conditions: filed as activator
T1 sequence (whole entry): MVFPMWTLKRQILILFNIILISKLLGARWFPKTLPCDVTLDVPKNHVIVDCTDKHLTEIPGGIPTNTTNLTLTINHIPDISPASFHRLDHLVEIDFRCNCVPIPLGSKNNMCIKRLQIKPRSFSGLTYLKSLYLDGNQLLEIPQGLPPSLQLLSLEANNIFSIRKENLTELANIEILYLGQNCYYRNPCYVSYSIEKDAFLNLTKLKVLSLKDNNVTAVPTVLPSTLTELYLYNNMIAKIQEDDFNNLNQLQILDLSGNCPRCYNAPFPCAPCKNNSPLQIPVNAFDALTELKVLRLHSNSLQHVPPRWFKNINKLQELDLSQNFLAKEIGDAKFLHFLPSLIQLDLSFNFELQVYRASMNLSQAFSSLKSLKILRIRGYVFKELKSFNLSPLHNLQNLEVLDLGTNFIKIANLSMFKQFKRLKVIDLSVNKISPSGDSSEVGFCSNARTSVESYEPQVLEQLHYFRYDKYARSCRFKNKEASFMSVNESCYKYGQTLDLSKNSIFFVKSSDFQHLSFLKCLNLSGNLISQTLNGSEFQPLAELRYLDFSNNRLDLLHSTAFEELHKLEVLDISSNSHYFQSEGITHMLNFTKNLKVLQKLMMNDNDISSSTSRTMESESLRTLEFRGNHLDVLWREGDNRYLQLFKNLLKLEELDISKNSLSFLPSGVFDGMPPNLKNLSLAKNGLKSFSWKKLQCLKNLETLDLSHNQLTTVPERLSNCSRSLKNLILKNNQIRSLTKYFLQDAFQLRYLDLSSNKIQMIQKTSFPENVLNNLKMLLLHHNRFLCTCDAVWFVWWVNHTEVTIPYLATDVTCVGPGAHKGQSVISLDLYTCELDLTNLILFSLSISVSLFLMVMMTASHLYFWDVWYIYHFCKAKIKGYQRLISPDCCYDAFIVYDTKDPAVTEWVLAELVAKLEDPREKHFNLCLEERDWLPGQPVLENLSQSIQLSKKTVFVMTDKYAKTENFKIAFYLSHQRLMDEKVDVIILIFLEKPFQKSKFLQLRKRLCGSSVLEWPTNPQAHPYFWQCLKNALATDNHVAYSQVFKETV
In short: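 Stable TLR7-expressing AD293 line made by TLR7 plasmid transfection and hygromycin B selection (250 μg/mL, 10 days). Cells pretreated with N-acetyl-cysteine, then given 10 μM compound, with or without 30 min 650 nm red-light irradiation. Lysates run on 10% SDS-PAGE and blotted to PVDF. Total IκB probed (1:1000) with GAPDH loading control, ECL detection. Means of three experiments.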

[25] = Photorelease activity of the compound in DMSO-d6 measured after 1 hr under 532nm YAG laser radiation by 1H NMR spectroscopy analysis relative to control; format: ADME
[26] = Photorelease activity of the compound in CH3CN at 532nm laser light measured upto 60 mins under argon condition by HPLC analysis relative to control; format: ADME; design: dose or concentration left out as unconfirmed; conditions: 1 h
[27] = Photorelease activity of the compound in CH3CN at 532nm laser light measured upto 60 mins under air condition by HPLC analysis relative to control; format: ADME; design: dose or concentration left out as unconfirmed; conditions: 1 h
[28] = Dark toxicity in human HaCaT cells assessed as cell viability at 10 uM under dark condition and measured after 72 hrs by CCK-8 method relative to control; format: cell-based; conditions: read-out: Activity; in short: as §4
[29] = Photorelease activity of the compound in aqueous medium at 30 uM measured after 1 hr under dark condition by UV-vis spectroscopy analysis; format: ADME; conditions: buffer
[30] = Phototoxicity in human HeLa cells assessed as cell viability at 10 uM under 530 ot 650nm 30 mW LED light irradiation and measured after 72 hrs by CCK-8 method relative to control; format: functional; conditions: light or radiation study, read-out: Activity; in short: as §4
[31] = Dark toxicity in human HeLa cells assessed as cell viability at 10 uM under dark condition and measured after 72 hrs by CCK-8 method relative to control; format: cell-based; conditions: read-out: Activity; in short: as §4
[32] = Dark toxicity in human A549 cells assessed as cell viability at 10 uM under dark condition and measured after 72 hrs by CCK-8 method relative to control; format: cell-based; conditions: read-out: Activity; in short: as §4
[33] = Phototoxicity in human A549 cells assessed as cell viability at 10 uM under 530 ot 650nm 30 mW LED light irradiation and measured after 72 hrs by CCK-8 method relative to control; format: functional; conditions: A549, light or radiation study, read-out: Activity; in short: as §4

Activity [1] | Retention_time [2] [min] | Activity [5] | Activity [6] [%] | Activity [8] [%] | Activity [11] [%] | Activity [24] | SMILES | Activity [3] [%] | Activity (AD293 [4]) | Activity (AD293 [15]) | Activity (AD293 [16]) | viability at 72 h, 10 µM [28] [%] | viability at 72 h, 10 µM [31] [%] | viability at 72 h, 10 µM [32] [%] | also measured
0.835 | 4.15 | – | – | – | – | – | CC1=CC(C)=[N+]2C1=C(CO)c1c(C)cc(C)n1[B-]2(F)F | 7 | Toxic | – | – | – | – | – | –
0.482 | – | Not_active | 11 | 15 | 7 | – | CCOCc1nc2c(NC(=O)OCC3=C4C(C)=CC(/C=C/c5ccc(OCCOCCOCCOC)cc5)=[N+]4[B-](F)(F)n4c(/C=C/c5ccc(OCCOCCOCCOC)cc5)cc(C)c43)nc3ccccc3c2n1CC(C)(C)O | 0.33 | Non-toxic | – | – | – | – | – | Activity [7]: Not_active; Activity [9]: ~ 90%; Activity [10]: Active
– | – | – | – | – | – | – | COCCOCCOCCOc1ccc(/C=C/C2=[N+]3C(=C(CO)c4c(C)cc(/C=C/c5ccc(OCCOCCOCCOC)cc5)n4[B-]3(C)C)C(C)=C2)cc1 | 2.2 | Non-toxic | Active; Showed Greater Effect Than Compound 3C | inactive | – | – | – | Activity [12]: inactive; Activity [13]: inactive; Activity (RAW264.7 [14]): inactive; Drug uptake [17]: Active; Activity [18]: inactive; Drug uptake [19]: Active; Activity [20]: inactive; Activity (RAW264.7 [21]): inactive
0.809 | 6.8 | Not_active | 22 | 31 | 12 | Active | CCOCc1nc2c(NC(=O)OCC3=C4C(C)=CC(C)=[N+]4[B-](F)(F)n4c(C)cc(C)c43)nc3ccccc3c2n1CC(C)(C)O | 3.2 | Toxic | – | – | 6 | 2 | 19 | Activity [22]: Active; viability at 10 µM [23]: 88%; Activity [25]: 100%; Activity [26]: ~ 77%; Activity [27]: ~ 68%; Activity [29]: Not_active; viability at 10 µM [30]: 54%
– | – | – | – | – | – | Active | CCOCc1nc2c(N)nc3ccccc3c2n1CC(C)(C)O [RESIQUIMOD] | – | – | inactive | inactive | 32 | 4 | 19 | viability at 10 µM [33]: 21%
0.554 | – | – | – | – | – | – | COCCOCCOCCOc1ccc(/C=C/C2=[N+]3C(=C(CO)c4c(C)cc(/C=C/c5ccc(OCCOCCOCCOC)cc5)n4[B-]3(F)F)C(C)=C2)cc1 | 0.37 | Non-toxic | – | – | – | – | – | –
